{"data": "Measurements from different studies", "target": "TGF-beta receptor type-2 (TGFBR2, Homo sapiens, UniProt P37173)", "note": "Lines come from different studies, so protocols differ."}
{"Compound": "O=C1NC(=O)c2cc(Nc3ccc(F)cc3)c(Nc3ccc(F)cc3)cc21", "observed": "cell-free assay", "tested at": "0.5 µM", "endpoint": "remaining signal", "value": "85.2%"}
{"Compound": "O=C(Nc1cnn(-c2csc(C(=O)NC3COC3)c2)c1)Nc1c(F)cccc1Cl", "observed": "enzyme activity", "mode": "inhibitor", "tested at": "5 µM", "endpoint": "remaining activity", "value": "82.6%"}
{"Compound": "Nc1ncnc2occ(-c3ccc(NC(=O)Nc4cc(C(F)(F)F)ccc4F)cc3)c12", "observed": "cell-free assay", "tested at": "20 µM", "endpoint": "remaining signal", "value": "99%"}
{"Compound": "CN1CC(Oc2cnc(C#N)cc2-c2ccn3nc(NC(=O)C4CC4)cc3c2)C1", "observed": "enzyme activity", "mode": "inhibitor", "tested at": "1 µM", "endpoint": "inhibition", "value": "11%"}
{"Compound": "NS(=O)(=O)c1cc(NC(=O)Cc2ccccc2)ccc1Oc1cccc(Cl)c1", "observed": "cell-free assay", "method": "competition with immobilised ligand", "tested at": "1 µM", "endpoint": "remaining binding", "value": "87%"}
{"Compound": "CNC(=O)c1cc(Oc2ccc(NC(=O)Nc3ccc(Cl)c(C(F)(F)F)c3)cc2)ccn1", "observed": "cell-free assay", "tested at": "0.5 µM", "endpoint": "remaining signal", "value": "99.9%"}
{"Compound": "Cc1sc(C(=O)NC2COC2)cc1-n1cc(NC(=O)Nc2c(F)cccc2Cl)cn1", "observed": "enzyme activity", "mode": "inhibitor", "tested at": "10 µM", "endpoint": "remaining activity", "value": "86.8%"}
{"Compound": "CC(C)(C)c1nc(-c2cccc(NS(=O)(=O)c3c(F)cccc3F)c2F)c(-c2ccnc(N)n2)s1", "observed": "enzyme activity", "mode": "inhibitor", "method": "radiometric", "tested at": "1 µM", "endpoint": "remaining activity", "value": "42%"}
{"Compound": "Cc1nc(N2CC[C@@H](O)C2)ncc1-c1cc(C(F)(F)F)cc2[nH]ncc12", "observed": "cell-free assay", "method": "competition with immobilised ligand", "tested at": "1 µM", "endpoint": "remaining binding", "value": "99%"}
{"Compound": "c1ccc(-c2[nH]ncc2-c2ccnc3ccccc23)nc1", "observed": "cell-free assay", "tested at": "0.5 µM", "endpoint": "remaining signal", "value": "109%"}
{"Compound": "Cc1nc(C2CCN(C(=O)c3ccc(OC(F)(F)F)cc3N)CC2)c2ncc(N3CCN(C)CC3)cc2n1", "observed": "cell-free assay", "method": "competition with immobilised ligand", "tested at": "1 µM", "endpoint": "remaining binding", "value": "93%"}
{"Compound": "O=C1Nc2ccc(Cl)cc2C1=Cc1cc(Cl)c(O)c(Cl)c1", "observed": "cell-free assay", "tested at": "0.5 µM", "endpoint": "remaining signal", "value": "94.9%"}
